# This excerpt belongs to a sample that is enriched for hits.
# CHOP inhibitor: CHOP inhibition in unfolded protein response. CHO-K1 CHOP-promoter luciferase, tunicamycin-induced, 15-18 h. inhibition, % at 10 µM. actives 3.8% (n = 220,000). AID 2732;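 active = compounds that reduced the stress-induced luciferase reporter signal by more than about 70% of percent inhibition, limit read from the data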;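 also: 0% = tunicamycin plus vehicle and 100% = wells without tunicamycin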
# XBP1 UPR activ: activators of adaptive arm of unfolded protein response (XBP1). AID 463104. activation, % at 20 µM. actives 0.33% (n = 330,000). CHO-XBP1 luciferase reporter, IRE1-XBP1 UPR activation, luminescence; percent of tunicamycin response, DMSO as zero;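 active = versus positive control, 20 µM dose yields 30% or more activation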;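 also: 100% = tunicamycin at 10 µg/mL and 0% = DMSO only wells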
#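 Test system: CHO-XBP1 luciferase reporter cells | Buffer or medium: Serum-containing F12 medium, 10% FBS | Schedule: 6 h compound exposure at 37 °C, 5% CO2 | Detection: Steady-Glo luciferase glow luminescence, 10 min after reagent addition | Read-out basis: Activation, % of tunicamycin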
# UPR CHOP act: activators of apoptotic arm of unfolded protein response (CHOP). AID 449763. activation, % at 10 µM. actives 0.34% (n = 330,000). CHO-CHOP luciferase reporter, UPR activation, luminescence; percent of tunicamycin response over DMSO baseline;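 active = at 10 µM dose, activation of 40% or more, normalized to positive control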;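 also: 100% = tunicamycin at 10 µg/mL and 0% = DMSO alone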
#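 assay system = CHO CHOP reporter cells | amount = 500 CHO-CHOP cells per well | buffer or medium = F12 with 10% FBS | incubation = 16-18 h cell attachment, then 6 h compound exposure, 37 °C | detection = luminescence read with Steady-Glo | read-out = percent activation relative to tunicamycin control | controls = tunicamycin high control, DMSO low control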
# PvdQ inh: blocks Pseudomonas aeruginosa PvdQ acylase activity. purified PvdQ acylase, fluorescence plate reader. inhibition, % at 10 µM. actives 0.063% (n = 340,000). AID 488965; in the data active = inhibition above about 30%, passing the limit was not always enough;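 also: 0% = vehicle neutral wells and 100% = reference inhibitor wells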
# The depositor's hits bear a star; x = not tested or not shown.
SMILES,CHOP inhibitor,XBP1 UPR activ,UPR CHOP act,PvdQ inh
Cc1ccc(N2CCN(C(=O)c3ccccc3F)CC2)c(C)c1,92.6*,1.0,0.4,-10.4
CC(=O)Nc1ccc(NC(=O)CCCn2cnc3ccccc3c2=O)cc1,x,-0.1,0.8,-13.5
Cc1ccc(CC(=O)Nc2ccccc2-c2ccccc2)cc1C,89.5*,0.1,0.1,11.2
CCC(=O)Nc1ccc(C(=O)CSc2nnc(-c3ccc(NS(C)(=O)=O)cc3)n2C)cc1OC,-19.7,-2.0,-1.6,-16.0
O=C(COC(=O)CNC(=O)c1ccc(Cl)c([N+](=O)[O-])c1)NNC(=O)c1ccccc1F,x,0.2,-1.5,-5.5
O=C(NCc1ccc(Cl)cc1)c1cc2c(s1)CS(=O)(=O)C2,x,1.5,3.0,6.6
FC(F)(F)c1ccc(NC(=S)NC2CCCCC2)cc1,88.1*,2.1,8.1,-16.4
O=c1oc2cc(O)ccc2cc1-c1nc2c(s1)CCc1ccccc1-2,82.8*,x,x,1.3
Cc1cc(N2CCC(C)CC2)nc2cccc(O)c12,82.2*,0.1,0.9,-14.6
O=C(CNCCC1=CCCCC1)Nc1ccccc1N1CCCCC1,91.8*,1.2,1.4,1.1
O=C(N/N=C/C1=C(N2CCOCC2)C(=C\c2ccccc2)/CC1)Nc1ccccc1,82.2*,16.5,28.3,-12.4
Cc1cccc(N2CCN(C(=S)Nc3ccc4nc(N5CCN(C)CC5)cc(C)c4c3)CC2)c1C,105.0*,x,x,-8.8
O=C1c2ccccc2C(=O)C1c1ccc2ccccc2n1,92.1*,-3.8,-7.8,8.3
CCc1nnc(NC(=O)c2cc(S(=O)(=O)N3CCOCC3)ccc2N2CCCCC2)s1,71.5*,x,x,-11.2
CN1CCN(CCP(=O)(c2ccccc2)c2ccccc2)CC1,72.6*,-3.2,-2.8,-11.0
O=C(NC1CCCCC1)c1cc([N+](=O)[O-])ccc1N1CCCCC1,34.9,-3.1,0.6,5.5
CCN(Cc1nc2cc(Cl)ccc2c(=O)[nH]1)C(=O)c1cc(C2CC2)nn1-c1ccccc1,x,-2.8,2.1,-4.2
CC(/C=N/NC(=O)NC1CCCCC1)=C\c1ccccc1,85.8*,2.7,1.2,-3.0
O=C1c2cccc3c(N4CCCCC4)ccc(c23)C(=O)N1c1ccccc1O,4.2,-0.8,1.0,-13.0
CC(=O)OCC12COC3c4ccccc4OC(C)(CC1C)C3C2C (stereo not given),6.9,2.1,-0.5,-3.0
CC(=O)NCCc1ccc(C(=O)CSc2nnc(C3CC3)n2C2CC2)cc1,x,-1.3,1.2,-6.4
O=C(OC1CCCCC1=O)c1cc(S(=O)(=O)N2CCOCC2)ccc1F (stereo not given),x,-2.8,0.2,-1.1
O=C(Oc1ccccc1C(=O)Nc1ccccc1)c1ccc(Br)c([N+](=O)[O-])c1,84.5*,2.2,9.1,-10.4
CN(C)c1ccc(C(CN)c2c[nH]c3ccccc23)cc1 (stereo not given),-9.3,-6.0,2.0,-8.9
CCOC(=O)c1ccc(NC(=O)c2nc[nH]c2C(=O)N2CCc3ccccc3C2)cc1,72.2*,3.0,1.1,-5.1
SMILES,CHOP inhibitor,XBP1 UPR activ,UPR CHOP act,PvdQ inh
C=CCN1C(=O)/C(=C/c2ccc(N(C)C)cc2)S/C1=N\c1nnc(CC)s1,104.4*,x,x,x
CCOc1ccccc1C1C(C#N)=C(N)N(N(C)C)C2=C1C(=O)CCC2 (stereo not given),x,0.7,0.9,-8.1
CCC1CCCCN1Cc1ccc(OC)c(C)c1C (stereo not given),11.4,-2.3,0.3,-12.2
CCCCCCCCn1cnc2c(N)c(C)c(C)cc21,81.0*,2.2,7.0,-7.4
COC(=O)c1ccc2c(=O)n(Cc3ccco3)c(SCC(=O)Nc3cc(C)on3)nc2c1,90.7*,3.6,0.6,-11.2
Cc1ccccc1-c1cc(C(=O)Nc2sc(C)c(C)c2C(N)=O)c2ccccc2n1,74.8*,3.9,1.2,-4.3
COc1cc(/C=C2\SC(=O)N(Cc3ccc(F)cc3)C2=O)cc([N+](=O)[O-])c1O,-4.4,-0.6,0.8,-11.7
CCOc1ccccc1Nc1nc(-c2sc(NC(=O)c3ccc([N+](=O)[O-])cc3)nc2C)cs1,81.7*,3.4,-1.1,x
Cc1ccc(S(=O)(=O)N2CCN(C(=O)CCC(=O)NCc3cccc(C(F)(F)F)c3)CC2)cc1,x,-4.0,-0.5,-10.1
CC/C(=C(\c1ccccc1)c1ccc(OCCN(C)C)cc1)c1ccccc1,-2.5,-1.1,2.6,-4.6
CCCCCCCN1C2=NCCCN2c2ccccc21,14.9,0.9,0.2,-9.8
CC(=O)O[C@@H]1[C@@H](O)[C@@H](O)[C@H](Oc2c(-c3ccc(O)cc3)oc3c(CC=C(C)C)c(O)cc(O)c3c2=O)O[C@H]1C,x,-2.6,-1.0,x
C=CCC1CCCC(=O)N2CCCC12 (stereo not given),x,2.0,0.6,-20.5
CCc1cc2c(=O)c(-c3cnn(-c4ccccc4)c3)c(C)oc2cc1OCC(=O)Nc1ccc(F)c(F)c1,86.1*,-0.9,11.6,-12.2
C/C(CC(=O)Nc1ccc(OCc2ccccc2)cc1)=N\NC(=O)C(=O)Nc1cccc(C)c1,93.9*,2.0,0.2,6.2
CCOC(=O)C(=N/O)/C(C)=N/NC(=O)C(=O)Nc1ccc(Cl)cc1,72.7*,-1.9,6.3,-20.5
CCN(CC)CCNC(=O)c1ccc(N2CCCCC2)c(NS(=O)(=O)c2ccc(C)cc2)c1,72.2*,-0.2,-1.6,0.1
Cc1ccc(/C=C/C(=O)N2CCC(Cc3ccccc3)CC2)cc1,86.8*,-0.5,2.7,0.1
CCc1ccc(OCC(=O)N/N=C(\C)c2ccc(OC(F)F)cc2)cc1,78.3*,-3.4,1.7,2.2
CCc1cc2c(=O)c(-c3ccc(F)cc3)c(C)oc2cc1OCC(=O)O,13.8,1.0,1.4,-15.7
Cc1cc(C(=O)N2CCc3c([nH]c4ccccc34)C2c2cccc(Cl)c2)nn1C (stereo not given),92.5*,-1.6,2.9,-2.8
Cc1ccc(NC(=O)CCS(=O)(=O)c2cccc3nonc23)c(Br)c1,x,-2.2,-1.4,-9.6
Cc1ccc(S(=O)(=O)N(C)Cc2nc(-c3ccc(Br)cc3)no2)cc1,82.7*,-0.4,-0.6,-2.6
CS(=O)c1ccccc1-c1nc(-c2cc(C(F)(F)F)cc(C(F)(F)F)c2)no1 (stereo not given),82.2*,1.2,1.9,-3.7
O=C(Nc1nnc(C2CC2)s1)c1cc(S(=O)(=O)N2CCCCC2)ccc1N1CCOCC1,3.0,-2.3,0.1,-4.7
SMILES,CHOP inhibitor,XBP1 UPR activ,UPR CHOP act,PvdQ inh
CC1CN(c2nc(-c3ccccc3)nc3ccccc23)CC(C)O1 (stereo not given),82.0*,-0.2,-0.8,13.7
Cc1ccc(NC(=O)C2(S(=O)(=O)c3ccc(Cl)cc3)CC2)c(Br)c1,x,-0.3,0.6,7.6
O=C(CN1CCCN(S(=O)(=O)c2ccc(Br)s2)CC1)Nc1ccc(Cl)cc1,72.2*,-1.5,-1.2,7.3
CC12CCC3c4ccc(O)cc4CCC3C1CC(=NO)C2O (stereo not given),x,x,x,8.0
COC(=O)c1ccc(COC(=O)c2ccc(N(C)C)cc2)cc1,79.8*,-1.1,1.9,-9.4
CCc1cc2ccc(C)cc2nc1SCC(=O)Nc1cc(C)on1,28.9,-1.0,2.2,-14.0
COc1cc(C(O)P(=O)(OCC(C)C)c2ccc(N(C)C)cc2)cc(OC)c1OC (stereo not given),-14.8,-2.4,-0.7,-13.9

# High-throughput results as filed in PubChem.
